# Source: ChEMBL document CHEMBL4673221, “Furanoflavones pongapin and lanceolatin B blocks the cell cycle and induce senescence in CYP1A1-overexpressing breast cancer cells” (Bioorg Med Chem, 2018)
# Active and inactive are the calls of the source. The rule behind the calls is not given here.
# Key:
# Cytochrome P450 2D6 = Cytochrome P450 2D6 (Homo sapiens, UniProt P10635); assay: Inhibition of human CYP2D6 expressed in Sacchrosomes using 7-ethoxy-methyloxy-3-cyanocoumarin as substrate by fluorescence based assay; assay type: ADME
# Sequence of Cytochrome P450 2D6 (P10635 whole entry): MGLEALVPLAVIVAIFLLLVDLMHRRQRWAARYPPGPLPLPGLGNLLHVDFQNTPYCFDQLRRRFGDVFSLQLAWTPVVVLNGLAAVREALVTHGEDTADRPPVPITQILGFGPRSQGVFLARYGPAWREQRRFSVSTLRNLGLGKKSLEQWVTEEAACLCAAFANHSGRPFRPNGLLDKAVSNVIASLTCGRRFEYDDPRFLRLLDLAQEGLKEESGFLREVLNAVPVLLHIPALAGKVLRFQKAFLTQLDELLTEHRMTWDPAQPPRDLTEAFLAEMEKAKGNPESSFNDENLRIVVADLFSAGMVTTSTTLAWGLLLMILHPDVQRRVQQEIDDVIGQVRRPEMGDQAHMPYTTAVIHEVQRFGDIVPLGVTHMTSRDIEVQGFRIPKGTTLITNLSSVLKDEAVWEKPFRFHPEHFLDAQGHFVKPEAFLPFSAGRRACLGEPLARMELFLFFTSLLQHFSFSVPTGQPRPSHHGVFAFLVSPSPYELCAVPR
# Cytochrome P450 1A1 [1] = biological target: T1, Cytochrome P450 1A1 (Homo sapiens, UniProt P04798); assay: Inhibition of human CYP1A1 expressed in sacchrosomes using 7-ethoxyresorufin as substrate by fluorescence based assay
# T1 sequence (P04798 whole entry): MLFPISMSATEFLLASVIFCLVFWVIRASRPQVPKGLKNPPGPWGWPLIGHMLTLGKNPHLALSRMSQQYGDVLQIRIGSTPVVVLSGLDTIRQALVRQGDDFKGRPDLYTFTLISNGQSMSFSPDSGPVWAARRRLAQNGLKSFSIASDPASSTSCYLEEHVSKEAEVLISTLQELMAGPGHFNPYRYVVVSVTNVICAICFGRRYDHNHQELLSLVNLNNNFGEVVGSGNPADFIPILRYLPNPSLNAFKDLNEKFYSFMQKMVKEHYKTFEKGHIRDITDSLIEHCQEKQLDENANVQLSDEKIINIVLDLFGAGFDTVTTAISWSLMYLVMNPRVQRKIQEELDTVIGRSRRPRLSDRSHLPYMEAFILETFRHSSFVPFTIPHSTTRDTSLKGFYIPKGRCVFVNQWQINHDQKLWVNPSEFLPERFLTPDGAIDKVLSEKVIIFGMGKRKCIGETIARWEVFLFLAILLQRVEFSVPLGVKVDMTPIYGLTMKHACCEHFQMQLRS
# In short: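 Enzymes were microsomal preparations isolated from recombinant baker's yeast (Sacchrosomes). Compounds were screened at 10 μM for percent inhibition, and IC50 values were also determined. Values are mean ± SD of three independent experiments. Alpha-naphthoflavone served as the positive control.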
# MCF7 [2] = assay: Cell cycle arrest in human MCF-7 cells over expressing CYP1A1 assessed as down regulation of CyclinD1 after 24 hrs by western blotting assay; assay type: functional, cell-based
# In short: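 Cyclin D1 was detected by Western blot, with β-tubulin as loading control. Untreated cells served as control.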
# Cytochrome P450 1A1 [3] = biological target: T1, Cytochrome P450 1A1; assay: Inhibition of human CYP1A1 expressed in HEK293 cells assessed as reduction in CYP1A1 mediated […] induced-toxicity by measuring EC50 at 3 times of IC50 concentration by MTT assay relative to control; assay type: cell-based; parameters: scale not given: the % may be the effect or the level left
# In short: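 Adherent HEK293 cells transfected with pcDNA3.1/hCYP1A1 were exposed to B[a]P over 0.05–100 µM, with inhibitor at 3x its IC50 from the suspension HEK293-CYP1A1 assay. The EC50 of B[a]P for cell growth inhibition was derived. Cells transfected with empty plasmid were used for comparison. Values are mean and SD of three independent experiments.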
# Cytochrome P450 2E1 = Cytochrome P450 2E1 (Homo sapiens, UniProt P05181); assay: Inhibition of human CYP2E1 expressed in Sacchrosomes by fluorescence based assay; assay type: ADME
# Sequence of Cytochrome P450 2E1 (P05181 whole entry): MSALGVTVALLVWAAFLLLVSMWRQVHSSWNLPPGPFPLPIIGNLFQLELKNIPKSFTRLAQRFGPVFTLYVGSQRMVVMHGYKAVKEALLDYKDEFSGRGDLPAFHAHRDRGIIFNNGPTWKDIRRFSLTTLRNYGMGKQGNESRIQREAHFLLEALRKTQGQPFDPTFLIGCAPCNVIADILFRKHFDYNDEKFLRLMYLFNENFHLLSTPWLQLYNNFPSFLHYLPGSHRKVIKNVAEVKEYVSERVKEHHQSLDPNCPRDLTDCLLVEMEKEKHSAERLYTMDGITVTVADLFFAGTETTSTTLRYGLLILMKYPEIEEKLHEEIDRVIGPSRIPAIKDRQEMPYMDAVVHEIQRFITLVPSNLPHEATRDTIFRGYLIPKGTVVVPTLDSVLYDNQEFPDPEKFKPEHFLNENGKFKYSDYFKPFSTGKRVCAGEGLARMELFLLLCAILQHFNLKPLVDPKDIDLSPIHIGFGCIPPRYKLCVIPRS
# Cytochrome P450 2C18 = biological target: T2, Cytochrome P450 2C18 (Homo sapiens, UniProt P33260); assay: Inhibition of human CYP2C18 expressed in Sacchrosomes by fluorescence based assay; assay type: ADME
# T2 sequence (P33260 whole entry): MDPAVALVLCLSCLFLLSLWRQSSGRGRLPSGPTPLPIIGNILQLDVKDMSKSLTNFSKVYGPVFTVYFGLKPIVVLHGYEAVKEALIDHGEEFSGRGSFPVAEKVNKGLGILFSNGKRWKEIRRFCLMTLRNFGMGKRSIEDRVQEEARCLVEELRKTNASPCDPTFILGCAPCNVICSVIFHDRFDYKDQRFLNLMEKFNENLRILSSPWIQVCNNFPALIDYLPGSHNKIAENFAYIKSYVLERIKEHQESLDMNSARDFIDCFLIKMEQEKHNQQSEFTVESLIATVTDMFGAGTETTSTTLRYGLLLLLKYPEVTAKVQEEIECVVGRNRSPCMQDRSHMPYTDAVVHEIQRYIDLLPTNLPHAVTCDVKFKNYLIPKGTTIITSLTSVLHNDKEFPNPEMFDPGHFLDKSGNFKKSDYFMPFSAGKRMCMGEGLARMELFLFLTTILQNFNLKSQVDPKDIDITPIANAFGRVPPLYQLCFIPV
# MCF7 [4] = assay: Induction of cellular senescence in human MCF7 cells over expressing CYP1A assessed as increase in beta-gal-positive cells at 2 times of EC50 concentration incubated for 96 hrs by microscopic assay relative to control; assay type: functional
# In short: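 MCF7-1A1 cells were seeded at 25,000 per well and stabilised for 24 h, then treated for 96 h. Cells were fixed for 10 min at room temperature and stained for β-galactosidase at 37 °C without CO2 for 48 h. The percentage of blue-stained cells was counted by phase-contrast microscopy against untreated cultures.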
# Homo sapiens = species: Homo sapiens; assay: Selectivity ratio IC50 for inhibition of human CYP1B1 expressed in HEK293 cells toIC50 for Inhibition of CYP1A1 expressed in HEK293 cells; assay type: cell-based
# Cytochrome P450 1A1 [5] = biological target: T1, Cytochrome P450 1A1; assay: Inhibition of human CYP1A1 expressed in human HEK293 cells using 7-ethoxyresorufin as substrate preincubated for 30 mins followed by substrate additon and measured after 60 mins by fluorescence based assay; assay type: cell-based
# In short: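 The assay used live recombinant human HEK293 cells grown in suspension, each cell line expressing a single CYP (CYP1A1 or CYP1B1). Percent inhibition was read at 10 μM, and IC50 values were determined. Values are mean ± SD of three independent experiments. Alpha-naphthoflavone served as the reference inhibitor.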
# Cytochrome P450 2B6 = biological target: T3, Cytochrome P450 2B6 (Homo sapiens, UniProt P20813); assay: Inhibition of human CYP2B6 expressed in Sacchrosomes by fluorescence based assay; assay type: ADME
# T3 sequence (P20813 whole entry): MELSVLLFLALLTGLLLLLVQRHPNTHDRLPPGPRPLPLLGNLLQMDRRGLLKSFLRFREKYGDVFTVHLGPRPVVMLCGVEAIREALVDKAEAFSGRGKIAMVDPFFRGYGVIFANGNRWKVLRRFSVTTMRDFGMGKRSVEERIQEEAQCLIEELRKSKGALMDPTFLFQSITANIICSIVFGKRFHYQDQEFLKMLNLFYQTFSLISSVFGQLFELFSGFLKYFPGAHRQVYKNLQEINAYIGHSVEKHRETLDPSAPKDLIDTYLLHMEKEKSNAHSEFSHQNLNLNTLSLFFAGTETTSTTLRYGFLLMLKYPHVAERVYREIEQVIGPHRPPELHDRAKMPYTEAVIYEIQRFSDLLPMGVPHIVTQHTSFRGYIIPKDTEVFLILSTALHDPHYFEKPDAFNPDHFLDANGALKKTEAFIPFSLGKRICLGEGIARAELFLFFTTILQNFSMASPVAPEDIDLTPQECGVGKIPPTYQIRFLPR
# Cytochrome P450 2C19 = Cytochrome P450 2C19 (Homo sapiens, UniProt P33261); assay: Inhibition of human CYP2C19 expressed in Sacchrosomes using 3-cyano-7-ethoxycoumarin as substrate by fluorescence based assay; assay type: ADME
# Sequence of Cytochrome P450 2C19 (P33261 whole entry): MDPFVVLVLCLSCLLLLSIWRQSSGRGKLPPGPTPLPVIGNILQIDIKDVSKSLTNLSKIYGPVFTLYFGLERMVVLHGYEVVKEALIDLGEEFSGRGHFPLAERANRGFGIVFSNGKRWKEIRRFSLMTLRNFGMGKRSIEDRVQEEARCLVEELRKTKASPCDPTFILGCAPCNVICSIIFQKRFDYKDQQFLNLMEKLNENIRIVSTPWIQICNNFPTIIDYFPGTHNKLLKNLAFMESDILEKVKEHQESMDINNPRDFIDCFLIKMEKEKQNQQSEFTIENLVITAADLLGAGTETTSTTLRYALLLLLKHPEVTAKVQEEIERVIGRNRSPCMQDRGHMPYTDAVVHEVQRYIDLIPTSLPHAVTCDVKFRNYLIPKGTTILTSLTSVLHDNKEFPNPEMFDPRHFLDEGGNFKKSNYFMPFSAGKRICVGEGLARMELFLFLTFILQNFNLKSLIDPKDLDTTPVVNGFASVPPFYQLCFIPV
# Cytochrome P450 2C9 = Cytochrome P450 2C9 (Homo sapiens, UniProt P11712); assay: Inhibition of human CYP2C9 expressed in Sacchrosomes using 3-cyano-7-ethoxycoumarin as substrate by fluorescence based assay; assay type: ADME
# Sequence of Cytochrome P450 2C9 (P11712 whole entry): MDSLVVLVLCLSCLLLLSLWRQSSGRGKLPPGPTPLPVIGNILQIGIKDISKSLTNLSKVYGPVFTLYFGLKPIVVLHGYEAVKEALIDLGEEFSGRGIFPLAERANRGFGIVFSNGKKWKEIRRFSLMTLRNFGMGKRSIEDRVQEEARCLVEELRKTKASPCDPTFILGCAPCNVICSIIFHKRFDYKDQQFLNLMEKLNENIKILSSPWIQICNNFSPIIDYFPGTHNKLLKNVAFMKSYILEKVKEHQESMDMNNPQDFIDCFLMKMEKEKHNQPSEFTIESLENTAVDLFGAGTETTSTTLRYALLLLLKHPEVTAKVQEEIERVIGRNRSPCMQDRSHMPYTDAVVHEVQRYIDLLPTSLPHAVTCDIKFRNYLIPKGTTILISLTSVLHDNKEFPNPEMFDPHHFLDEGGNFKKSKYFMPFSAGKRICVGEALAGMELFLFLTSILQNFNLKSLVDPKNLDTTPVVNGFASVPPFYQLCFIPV
Structure (SMILES),IC50 (Cytochrome P450 2D6),IC50 (Cytochrome P450 1A1 [1]),Activity (MCF7 [2]),Activity (Cytochrome P450 1A1 [3]),IC50 (Cytochrome P450 2E1),IC50 (Cytochrome P450 2C18),Activity (MCF7 [4]),Ratio IC50 (Homo sapiens),IC50 (Cytochrome P450 1A1 [5]),IC50 (Cytochrome P450 2B6),IC50 (Cytochrome P450 2C19),IC50 (Cytochrome P450 2C9)
COc1c(-c2ccc3c(c2)OCO3)oc2c(ccc3occc32)c1=O [PONGAPIN],> 20 µM,0.071 µM,Active,100%,> 20 µM,> 20 µM,60%,53,0.02 µM,> 20 µM,> 20 µM,> 20 µM
O=c1cc(-c2ccccc2)oc2c1ccc1occc12 [LANCEOLATIN B],> 20 µM,0.076 µM,Active,100%,> 20 µM,> 20 µM,60%,19.5,0.02 µM,> 20 µM,> 20 µM,> 20 µM
